{"source": "paper PMC9929523", "about": "(International Journal for Parasitology: Drugs and Drug …, 2023)", "key": {"[1]": {"system": "Schistosoma mansoni", "test": "S. mansoni killing in vitro", "format": "cell-based", "in_short": "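Hamster-derived adult male worms, 10 per well, in DMEM with 10% heat-inactivated FBS and antibiotic/antimycotic. Dosed within 2–4 h of harvest from 100X DMSO spikes: 0–143 μM, triplicate, 45 min at 37 °C, 5% CO2. Second set used 143 μM or DMSO for 15, 30 or 45 min. Worms washed thrice and cultured 14 days, medium changed every other day. Daily survival scored by motility, shedding, opacity and tegument blebbing; Kaplan-Meier curves.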"}, "[2]": {"test": "Clinical human OXA pharmacokinetics", "format": "in vivo", "conditions": "40 mg/kg dose, assuming dose proportionality"}, "[3]": {"test": "Estimation of human hepatic inlet", "format": "in vivo"}, "[4]": {"test": "Hepatic microsomal stability", "format": "in vitro ADME", "conditions": "mouse, liver microsomes, pH 7.4, intrinsic clearance, 1 μM OXA, 0.2 mg protein per ml", "in_short": "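Test compound (1 μM) incubated with mouse hepatic microsomes at 1, 0.5 and 0.2 mg/mL in 100 mM potassium phosphate, pH 7.4. Samples filtered and analysed by LC-MS/MS. Log-transformed data gave half-life. CLint (μl/min/mg) = ln2 × incubation volume / (half-life × mg protein). Unbound CLint came from the y-intercept of microsomal concentration vs 1/CLint.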"}, "[5]": {"test": "Blood to plasma ratio, Rb", "format": "in vitro ADME", "conditions": "female, C57Bl/6J, mouse, fresh heparinized whole blood and fresh plasma", "in_short": "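Heparinized whole blood from female C57Bl/6J mice and matching fresh plasma were each spiked from a 10 mM DMSO stock to a final 5 μM and held 30 min at 37 °C. Samples were spun at 8000×g for 3 min, extracted into ACN/MeOH with diclofenac internal standard, and measured by LC-MS/MS. Rb = concentration in directly spiked plasma / concentration in plasma from spiked blood.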"}, "[6]": {"test": "Mouse pharmacokinetics", "format": "in vivo"}, "[7]": {"test": "Tissue distribution in wild-type C57Bl/6J mice", "format": "in vivo, mouse", "conditions": "4-h time point, 100 mg/kg oral dose"}, "[8]": {"system": "P-gp efflux transporter", "test": "Tissue distribution in P-gp knockout mice", "format": "in vivo, mouse", "conditions": "wild-type vs P-gp knockout mice, 4 h after 100 mg/kg oral dose"}, "[9]": {"test": "Formulation solubility", "format": "physicochemical", "in_short": "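The aim was an oral dosing vehicle. Co-solvent solutions (polyethylene glycol or ethanol) were checked for precipitation by diluting 1:10 into saline. A 10 mg/ml solution was prepared in 100 mM acetate buffer, pH 4.5.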"}, "[10]": {"conditions": "ref Daneshmend and Homeida, 1987, cited from earlier work"}, "[11]": {"test": "Estimation of mouse hepatic inlet"}, "[12]": {"system": "S. haematobium", "conditions": "meta-analysis, S. haematobium infections; ref Zwang and Olliaro, 2014; cited from earlier work"}, "[13]": {"system": "S. mansoni", "conditions": "meta-analysis, S. mansoni infections; ref Zwang and Olliaro, 2014; cited from earlier work"}, "[14]": {"system": "schistosomiasis", "conditions": "sub-Saharan Africa; ref Doenhoff et al., 2009; cited from earlier work"}, "[15]": {"conditions": "female, C57Bl/6J, mouse, plasma, iv, 3 mg/kg"}, "[16]": {"conditions": "female, C57Bl/6J, mouse, plasma, po, 100 mg/kg, pH 4.5"}, "[17]": {"conditions": "patients n = 9, single oral dose 1000 mg"}, "[18]": {"conditions": "100 mg/kg PO acetate buffer, WinNonlin one-compartment model"}, "[19]": {"conditions": "100 mg/kg PO acetate buffer, method of residuals"}}, "note": "Where “and” joins values, the source holds several entries; their conditions need not be identical. Equal entries are not always repeated. Where two headings read alike, the source gives them in different places."}
{"smiles": "CC(C)NCC1CCc2cc(CO)c([N+](=O)[O-])cc2N1", "note": "(stereo not drawn) [OXA, oxamniquine]", "values": [{"measurement": "worm killing at lower concentrations", "setting": "[1]; 35.75 μM and 14.3 μM, 45 min exposure, 14 days", "result": "minimal worm killing"}, {"measurement": "worm survival", "setting": "[1]; 71.5 μM, 45 min exposure, 14 days", "result": "significantly reduced"}, {"measurement": "worm survival", "setting": "[1]; 143 μM, 45 min exposure, 14 days", "result": "significantly reduced"}, {"measurement": "worm killing", "setting": "[1]; 143 μM, 45 min exposure, adult male worms, 14 days", "result": 90, "unit": "%"}, {"measurement": "efficacy of worm killing with shorter exposure times", "setting": "[1]; 143 μM, exposure 15 and 30 min", "result": "maintained"}, {"measurement": "expected maximal plasma levels", "setting": "[2]", "result": "9 to 14", "unit": "µM"}, {"measurement": "rate of absorption in the human intestine", "setting": "[3]", "result": "approximately 2.5 % per minute"}, {"measurement": "microsomal CLint at 1 μM", "setting": "[4]", "result": 196, "unit": "µL/min/mg"}, {"measurement": "blood plasma ratio at 30 min, 5 μM", "setting": "[5]", "result": 1.6}, {"measurement": "Cl clearance", "setting": "[6]; 100 mg/kg PO, 100 mM acetate buffer pH 4.5", "result": "159 ± 3", "unit": "mL/min/kg"}, {"measurement": "AUC(0-inf)", "setting": "[6]; [15]", "result": 1.1, "unit": "µM·h"}, {"measurement": "Cmax", "setting": "[6]; [15]", "result": "2.2 ± 0.1", "unit": "µM"}, {"measurement": "Tmax", "setting": "[6]; [15]", "result": 5, "unit": "min"}, {"measurement": "clearance", "setting": "[6]; [15]", "result": "157 ± 3", "unit": "mL/min/kg"}, {"measurement": "half-life", "setting": "[6]; [15]", "result": "51 ± 6", "unit": "min"}, {"measurement": "AUC(0-inf)", "setting": "[6]; [16]", "result": "26.1 ± 1.7", "unit": "µM·h"}, {"measurement": "CL/F", "setting": "[6]; [16]", "result": "230 ± 14", "unit": "mL/min/kg"}, {"measurement": "Cmax", "setting": "[6]; [16]", "result": "11.8 ± 1.6", "unit": "µM"}, {"measurement": "Tmax", "setting": "[6]; [16]", "result": 50, "unit": "min"}, {"measurement": "bioavailability", "setting": "[6]; [16]", "result": "69.5 ± 5.3", "unit": "%"}, {"measurement": "half-life", "setting": "[6]; [16]", "result": "58 ± 6", "unit": "min"}, {"measurement": "bile concentration relative to liver tissue", "setting": "[7]", "result": 15, "unit": "fold"}, {"measurement": "impact of efflux transporter P-gp on tissue distribution", "setting": "[8]", "result": "no indication that the efflux transporter P-gp impacts tissue distribution"}, {"measurement": "solubility dependence on pH", "setting": "[9]", "result": "increases at low pH"}, {"measurement": "stable solution concentration", "setting": "[9]; 100 mM acetate buffer, pH 4.5", "result": 10, "unit": "mg/mL"}, {"measurement": "peak plasma concentrations", "setting": "[10]; human, approximately 20 mg/kg oral dose", "result": "4 to 7", "unit": "µM"}, {"measurement": "AUC(0-∞)", "setting": "[10]; [17]", "result": "20.2 ± 4.9", "unit": "µM·h"}, {"measurement": "Cmax", "setting": "[10]; [17]", "result": "4.5 ± 0.9", "unit": "µM"}, {"measurement": "T1/2", "setting": "[10]; [17]", "result": "151 ± 23", "unit": "min"}, {"measurement": "Tmax", "setting": "[10]; [17]", "result": "103 ± 12", "unit": "min"}, {"measurement": "Inlet Concentration (portal)", "setting": "[11]; [18]", "result": "118 µM and 118 ± 10 µM"}, {"measurement": "ka absorption rate constant", "setting": "[11]; [18]", "result": 0.043, "unit": "min⁻¹"}, {"measurement": "Inlet Concentration (portal)", "setting": "[11]; [19]", "result": "132 µM and 132 ± 11 µM"}, {"measurement": "ka absorption rate constant", "setting": "[11]; [19]", "result": 0.049, "unit": "min⁻¹"}, {"measurement": "k el", "setting": "[11]; C57Bl/6J, mouse, in vivo, po, 100 mg/kg, ke elimination rate constant, 100 mg/kg PO acetate buffer, method of residuals", "result": 0.0002, "unit": "s⁻¹"}, {"measurement": "fraction orally absorbed (Fa x Fg)", "setting": "[11]; mouse, true value could range between 0.7 and 1", "result": 0.7}]}
{"smiles": "O=C(C1CCCCC1)N1CC(=O)N2CCc3ccccc3C2C1", "note": "(stereo not drawn) [praziquantel]", "values": [{"measurement": "cure rate", "setting": "[12]", "result": 77.1, "unit": "%"}, {"measurement": "cure rate", "setting": "[13]", "result": 76.7, "unit": "%"}, {"measurement": "cure rates", "setting": "[14]", "result": "60–90%"}]}
